Screening results (PubChem BioAssay)
PG9 Ab binder – binds the HIV-1 gp120 antibody PG9 | TR-FRET gp120-PG9 antibody binding | hit rate 0.43% among 360,000 | inhibition, % at 6.7 µM; in the data active = inhibition above about 8.5%
Rev-erbA mod – modulates human Rev-erb alpha binding to DNA. P20393. Rev-erbα–FITC-DNA binding, fluorescence polarization, 90 min. activity, % at 10 µM. hit rate 0.79% among 370,000;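 active = activity above about 14%, limit read from the data; passing the limit was not always enough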
NR2E3 ag-1 – activates human NR2E3 receptor; Q9Y5X4; CHO-S Gal4-NCOR/VP16-NR2E3 two-hybrid, luciferase; inhibition of corepressor binding, % at 3.98 µM; hit rate 0.35% among 360,000;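 active = inhibition above the mean of all tested compounds plus 3 SD, cut at about 70% in these data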;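 also: higher means lower luciferase signal from less NR2E3 corepressor binding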
Target sequence (Q9Y5X4 whole entry, looked up, the tested form may be a part): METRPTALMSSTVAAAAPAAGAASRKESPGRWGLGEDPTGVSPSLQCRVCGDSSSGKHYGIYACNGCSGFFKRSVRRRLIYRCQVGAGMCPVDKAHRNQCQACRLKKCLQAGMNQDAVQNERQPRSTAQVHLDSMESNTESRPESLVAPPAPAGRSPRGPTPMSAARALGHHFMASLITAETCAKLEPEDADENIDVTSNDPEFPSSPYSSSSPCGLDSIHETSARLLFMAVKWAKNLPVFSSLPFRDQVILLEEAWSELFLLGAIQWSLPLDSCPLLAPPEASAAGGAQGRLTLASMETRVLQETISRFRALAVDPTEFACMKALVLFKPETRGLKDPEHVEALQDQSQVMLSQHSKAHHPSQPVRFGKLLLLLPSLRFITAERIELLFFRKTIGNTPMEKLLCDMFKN
NR2E3 ag-2 – agonists of human nuclear receptor NR2E3; Q9Y5X4; GST-NR2E3/biotin-RetCOR TR-FRET, 1536-well; inhibition of corepressor binding, % at 4.78 µM; hit rate 0.12% among 320,000; AID 2300;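 active = percent inhibition above the cutoff of mean plus 3 SD of all tested compounds, set per screening campaign, cut at about 20% in these data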
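Format: 1536-well format; test system: GST-NR2E3 and biotin-RetCOR proteins; read-out basis: percent inhibition of TR-FRET ratio; timing: 5 h incubation at 4 °C; detection: time-resolved FRET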
PG9 binder conf – PG9 antibody binding, confirmed. shares compounds with PG9 Ab binder. inhibition, % at 6.7 µM. hit rate 90% among 1,500. TR-FRET PG9 antibody binding, biochemical; in the data active = inhibition above about 9%
PGV04 Ab binding – PGV04 control antibody binding, counter-screen; inhibition, % at 6.7 µM; TR-FRET PGV04 antibody-gp120 binding, biochemical; hit rate 95% among 1,500; shares compounds with PG9 Ab binder; in the data active = inhibition above about 9.5%
PG9 bind DR – small molecules binding HIV-1 gp120 antibody PG9. shares compounds with PG9 Ab binder. TR-FRET PG9 antibody-gp120 binding inhibition. IC50, µM. 95 tested, under 10 active. AID 651848; in the data active = IC50 below about 10 µM
PGV04 DR counter – counter-screen for PG9 binders: binding to control antibody PGV04. shares compounds with PG9 Ab binder. TR-FRET binding to control antibody PGV04. IC50, µM. hit rate 20% among 95. AID 651937
PG126 binding DR – PG126 binding, dose response counter-screen; shares compounds with PG9 Ab binder; TR-FRET binding to antibody PG126, counterscreen; IC50, µM; hit rate 20% among 95; AID 651939
Numbers stand for hits. Shown are actives, neighbours in structure and some others; about 1.5% of the full set was active somewhere. Rule as the data show it, unless noted: active = IC50 below about 9 µM; inactive = the rest.

Screening O=C(Nc1nc2c(Br)cc(Br)cc2c(=O)s1)c1ccco1 returned PG9 Ab binder 30.0, Rev-erbA mod inactive, NR2E3 ag-1 inactive, NR2E3 ag-2 inactive, PG9 binder conf 57.5 and PGV04 Ab binding 63.2.
Cc1cccc(CCNS(=O)(=O)c2ccc3c(c2)oc(=O)n3C)c1 was read as PG9 Ab binder 18, Rev-erbA mod inactive, NR2E3 ag-1 inactive, NR2E3 ag-2 inactive, PG9 binder conf inactive and PGV04 Ab binding inactive.
For Cc1ccc(C2/C(=C(\O)c3ccc4c(c3)OCCO4)C(=O)C(=O)N2Cc2cccnc2)cc1 (stereo not given) the results were PG9 Ab binder 27, Rev-erbA mod inactive, NR2E3 ag-1 inactive, NR2E3 ag-2 inactive, PG9 binder conf 38 and PGV04 Ab binding 47.
O=C(Nc1ccc(Cl)cc1Cl)c1ccc(-c2ccccc2)cc1 was read as PG9 Ab binder 11.4, Rev-erbA mod inactive, NR2E3 ag-1 inactive, NR2E3 ag-2 inactive, PG9 binder conf 32.6 and PGV04 Ab binding 48.6.
Cc1cc2c(Nc3ccccc3)ncnc2s1 was read as PG9 Ab binder inactive, Rev-erbA mod inactive, NR2E3 ag-1 inactive and NR2E3 ag-2 inactive.
CC1=CC(=C(C#N)C#N)C=C(C)N1CCN1CCN(C(=O)Nc2cccc(Cl)c2)CC1 was read as PG9 Ab binder 12, Rev-erbA mod inactive, NR2E3 ag-1 inactive, NR2E3 ag-2 inactive, PG9 binder conf 17 and PGV04 Ab binding 26.
Screening N#Cc1c(-c2ccccc2)cc(-c2cccs2)nc1SCC(=O)O returned PG9 Ab binder inactive, Rev-erbA mod inactive, NR2E3 ag-1 inactive and NR2E3 ag-2 inactive.
COc1cccc(C(=O)CSc2nnc(-c3cccs3)o2)c1 was read as PG9 Ab binder inactive, Rev-erbA mod inactive, NR2E3 ag-1 inactive and NR2E3 ag-2 inactive.
`CCCOc1ccc(/C(O)=C2/C(=O)C(=O)N(c3ccccn3)C2c2ccc(OC)cc2)cc1C` (stereo not given) gave PG9 Ab binder 17, Rev-erbA mod inactive, NR2E3 ag-1 inactive, NR2E3 ag-2 inactive, PG9 binder conf 25 and PGV04 Ab binding 36.
COc1ccc(S(=O)(=O)n2[nH]c(=O)c(CCO)c2C)c([N+](=O)[O-])c1 was read as PG9 Ab binder inactive, Rev-erbA mod inactive, NR2E3 ag-1 inactive and NR2E3 ag-2 inactive.
FC(F)(F)c1ccc(Cl)c(NC(=S)NC2CC2)c1 was read as PG9 Ab binder inactive, Rev-erbA mod inactive, NR2E3 ag-1 inactive and NR2E3 ag-2 inactive.
CSc1nc(C)cc(C)c1C#N was read as PG9 Ab binder inactive, Rev-erbA mod inactive, NR2E3 ag-1 inactive and NR2E3 ag-2 inactive.
For Cc1ccc(C(=O)Nc2ccc(NC(=O)c3ccccc3Cl)c(C)c2)cc1 the results were PG9 Ab binder 29.4, Rev-erbA mod inactive, NR2E3 ag-1 inactive, PG9 binder conf 26.3 and PGV04 Ab binding 39.4.
`O=c1cc(-c2ccccc2Cl)oc2c(NS(=O)(=O)c3ccccc3C(F)(F)F)ccc(O)c12` gave PG9 Ab binder inactive, Rev-erbA mod inactive, NR2E3 ag-1 inactive and NR2E3 ag-2 inactive.
CCC(=O)Nc1nnc(-c2cccs2)s1 was read as PG9 Ab binder inactive, Rev-erbA mod inactive, NR2E3 ag-1 inactive and NR2E3 ag-2 inactive.
For CCOC(=O)c1csc(NC(=O)C2CCCN(S(=O)(=O)c3ccc([N+](=O)[O-])cc3)C2)n1 (stereo not given) the results were Rev-erbA mod inactive.
Screening O=C(CSc1nc2ccccc2c(=O)n1Cc1ccc(F)cc1)NCc1cccs1 returned PG9 Ab binder 16, Rev-erbA mod inactive, NR2E3 ag-1 inactive, NR2E3 ag-2 inactive, PG9 binder conf 16 and PGV04 Ab binding 33.
Screening CC1CCN(CCCn2c(=S)[nH]c3c(sc4ccccc43)c2=O)CC1 returned PG9 Ab binder 15, Rev-erbA mod inactive, NR2E3 ag-1 inactive, NR2E3 ag-2 inactive, PG9 binder conf 9.7, PGV04 Ab binding 9.4, PG9 bind DR inactive, PGV04 DR counter inactive and PG126 binding DR inactive.
C=CCOc1cccc(C2/C(=C(\O)c3ccc4c(c3)OCCO4)C(=O)C(=O)N2CCN2CCOCC2)c1 (stereo not given) was read as PG9 Ab binder 9.3, Rev-erbA mod inactive, NR2E3 ag-1 inactive, NR2E3 ag-2 inactive, PG9 binder conf 16.2 and PGV04 Ab binding 20.8.
Screening O=C(Cc1ccccc1)Nc1nnc(-c2cccs2)s1 returned PG9 Ab binder 12, Rev-erbA mod inactive, NR2E3 ag-1 inactive, NR2E3 ag-2 inactive, PG9 binder conf 19 and PGV04 Ab binding 31.
`O=C(O)CSc1c2c(nc3cc(C(=O)Nc4cccc(C(F)(F)F)c4)ccc13)CCC2` gave PG9 Ab binder 16, Rev-erbA mod inactive, NR2E3 ag-1 inactive, NR2E3 ag-2 inactive, PG9 binder conf 33 and PGV04 Ab binding 54.
`COC(=O)c1cc2sc(Cl)cc2n1CC(=O)NCCC(C)C` gave PG9 Ab binder 11, Rev-erbA mod inactive, NR2E3 ag-1 inactive, NR2E3 ag-2 inactive, PG9 binder conf 20 and PGV04 Ab binding 24.
`O=C1C(NC(=O)N2c3ccccc3C=Cc3ccccc32)CCCCN1Cc1cccc(Cl)c1` (stereo not given) gave Rev-erbA mod inactive.
CCCCNC(=S)N(CCCO)Cc1cc2cc3c(cc2[nH]c1=O)OCO3 was read as PG9 Ab binder inactive, Rev-erbA mod inactive and NR2E3 ag-1 inactive.
For CCc1cc2c(SCC(=O)NC(=O)c3cccn3C)ncnc2s1 the results were PG9 Ab binder 21, Rev-erbA mod inactive, NR2E3 ag-1 inactive, NR2E3 ag-2 inactive, PG9 binder conf 18 and PGV04 Ab binding 34.
Screening O=c1c2cc3cccnc3nc2ncn1CCc1c[nH]c2ccccc12 returned Rev-erbA mod inactive.
Screening CCC1CCCCN1S(=O)(=O)c1ccc(C(=O)Nc2nnc(C3CC3)o2)cc1 (stereo not given) returned PG9 Ab binder inactive, Rev-erbA mod inactive, NR2E3 ag-1 inactive and NR2E3 ag-2 inactive.
For CCOc1cccc2cc(C(=O)NC(C)c3ccccc3)c(=N)oc12 (stereo not given) the results were PG9 Ab binder 9.0, Rev-erbA mod inactive, NR2E3 ag-1 inactive, NR2E3 ag-2 inactive, PG9 binder conf 9.2 and PGV04 Ab binding 15.
For CCN=C1SC(C(N)=O)CC(=O)N1CC (stereo not given) the results were PG9 Ab binder 9.0, Rev-erbA mod inactive, NR2E3 ag-1 inactive, NR2E3 ag-2 inactive, PG9 binder conf inactive and PGV04 Ab binding 17.8.
For CC(=O)c1cc(-c2ccccc2)n(CC(=O)NCc2ccccc2)c1C the results were Rev-erbA mod inactive.
For CC(=O)c1cc(-c2cc(C(F)(F)F)cc(C(F)(F)F)c2)c(=O)n2c1CCC2 the results were Rev-erbA mod inactive.
